Reference: ChEMBL document CHEMBL3351567, “Heterodimeric ent-kauranoids from Isodon tenuifolius” (J Nat Prod, 2014)

How the values were obtained:
Format in all cases: functional, cell-based
MCF7 = assay: Cytotoxicity against human MCF7 cells after 48 hrs by MTT assay; conditions: MCF7, 48 h
In short: (§1)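 Cells grown in RPMI-1640 or DMEM with 10% FBS, 37 °C, 5% CO2. Seeded at 1 × 10^5 cells/mL in 100 μL; adherent lines attached 12 h before dosing, suspension cells seeded at dosing. Compound at various concentrations in triplicate, 48 h. MTT (100 μg) added for 4 h, lysed with 20% SDS–50% DMF, OD 595 nm. IC50 by Reed–Muench method; cisplatin and paclitaxel as positive controls.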

A549 = assay: Cytotoxicity against human A549 cells after 48 hrs by MTT assay; conditions: A549, 48 h; in short: as §1
SMMC-7721 = assay: Cytotoxicity against human SMMC7721 cells after 48 hrs by MTT assay; conditions: SMMC-7721, 48 h; in short: as §1
[1] = Cytotoxicity against human HL60 cells after 48 hrs by MTT assay; conditions: HL-60, 48 h; in short: as §1
SW480 = assay: Cytotoxicity against human SW480 cells after 48 hrs by MTT assay; conditions: SW480, 48 h; in short: as §1

SMILES | IC50 (MCF7) [µM] | IC50 (A549) [µM] | IC50 (SMMC-7721) [µM] | IC50 [1] [µM] | IC50 (SW480) [µM]
CC(=O)O[C@H]1C[C@@H]2C[C@@]3(CC(=O)[C@@H]4C(C)(C)[C@@H](O)C[C@H](OC(C)=O)[C@@]4(C)[C@H]13)C(=O)[C@]21CC[C@@]12C(=O)[C@]13C[C@H]2C[C@H](OC(C)=O)[C@H]1[C@]1(C)[C@@H](OC(C)=O)C[C@H](O)C(C)(C)[C@H]1C(=O)[C@@H]3OC(C)=O | > 10 | > 10 | > 10 | > 10 | > 10
COC[C@@]1(C[C@@H]2C(=O)[C@]34C[C@H]2C[C@H](OC(C)=O)[C@H]3[C@]2(C)[C@@H](OC(C)=O)C[C@H](O)C(C)(C)[C@H]2C(=O)[C@@H]4O)C(=O)[C@]23C[C@H]1C[C@H](OC(C)=O)[C@H]2[C@]1(C)[C@@H](OC(C)=O)C[C@H](O)C(C)(C)[C@H]1C(=O)[C@H]3O | > 10 | > 10 | > 10 | > 10 | > 10
COC[C@@]1(C[C@@H]2C(=O)[C@]34C[C@H]2C[C@H](OC(C)=O)[C@H]3[C@@]2(C)[C@H](C(=O)[C@@H]4O)C(C)(C)[C@@H](O)C[C@@H]2O)C(=O)[C@]23C[C@H]1C[C@H](OC(C)=O)[C@H]2[C@]1(C)[C@@H](OC(C)=O)C[C@H](O)C(C)(C)[C@H]1C(=O)[C@@H]3O | > 10 | > 10 | > 10 | > 10 | > 10
CC(=O)O[C@H]1C[C@@H]2C[C@@]3(C(=O)[C@]24CCC2=C(O4)[C@@]45CC(=O)[C@@H]6C(C)(C)[C@@H](OC(C)=O)C[C@H](O)[C@@]6(C)[C@@H]4C(=O)C[C@@H]2C5)[C@@H]1[C@]1(C)[C@@H](OC(C)=O)C[C@H](O)C(C)(C)[C@H]1C(=O)[C@@H]3OC(C)=O | > 10 | > 10 | > 10 | > 10 | > 10
CC(=O)O[C@H]1C[C@@H]2C[C@@]3(C4=C2CC[C@@]2(O4)C(=O)[C@]45C[C@H]2C[C@H](OC(C)=O)[C@H]4[C@]2(C)[C@@H](OC(C)=O)C[C@H](O)C(C)(C)[C@H]2C(=O)[C@@H]5OC(C)=O)[C@@H]1[C@]1(C)[C@@H](OC(C)=O)C[C@H](OC(C)=O)C(C)(C)[C@H]1C(=O)[C@@H]3O | 4.2 | > 10 | 9.9 | 4.6 | 4
CC(=O)O[C@H]1C[C@@H]2C[C@@]3(C(=O)[C@]24CC[C@@]42C(=O)[C@]45C[C@H]2C[C@H](OC(C)=O)[C@H]4[C@]2(C)[C@@H](OC(C)=O)C[C@H](O)C(C)(C)[C@H]2C(=O)[C@@H]5O)[C@@H]1[C@]1(C)[C@@H](OC(C)=O)C[C@H](OC(C)=O)C(C)(C)[C@H]1C(=O)[C@@H]3OC(C)=O | > 10 | > 10 | > 10 | > 10 | > 10
CC(=O)O[C@H]1C[C@@H]2C[C@@]3(C(=O)[C@]24CCC2=C(O4)[C@]45C[C@H]2C[C@H](OC(C)=O)[C@H]4[C@]2(C)[C@@H](OC(C)=O)C[C@H](O)C(C)(C)[C@H]2C(=O)[C@@H]5O)[C@@H]1[C@]1(C)[C@@H](OC(C)=O)C[C@H](O)C(C)(C)[C@H]1C(=O)[C@@H]3O | > 10 | > 10 | > 10 | > 10 | > 10
CC(=O)O[C@H]1C(=O)[C@@]2(C)[C@H]([C@H](OC(=O)c3ccccc3)[C@]3(O)C[C@H](OC(=O)[C@H](O)[C@@H](NC(=O)c4ccccc4)c4ccccc4)C(C)=C1C3(C)C)[C@]1(OC(C)=O)CO[C@@H]1C[C@@H]2O [PACLITAXEL] | < 0.008 | < 0.008 | < 0.008 | < 0.008 | –
COC[C@@]1(C[C@@H]2C(=O)[C@]34C[C@H]2C[C@H](OC(C)=O)[C@H]3[C@]2(C)[C@@H](OC(C)=O)C[C@H](O)C(C)(C)[C@H]2C(=O)[C@@H]4O)C(=O)[C@]23C[C@H]1C[C@H](O)[C@H]2[C@@]1(C)[C@H](C(=O)[C@@H]3O)C(C)(C)[C@@H](O)C[C@@H]1O | > 10 | > 10 | > 10 | > 10 | > 10
COC[C@@]1(C[C@@H]2C(=O)[C@]34C[C@H]2C[C@H](OC(C)=O)[C@H]3[C@]2(C)[C@@H](OC(C)=O)C[C@H](O)C(C)(C)[C@H]2C(=O)[C@@H]4O)C(=O)[C@]23C[C@H]1C[C@H](OC(C)=O)[C@H]2[C@]1(C)[C@@H](OC(C)=O)C[C@H](O)C(C)(C)[C@H]1C(=O)[C@@H]3O | > 10 | > 10 | > 10 | > 10 | > 10
CC(=O)O[C@H]1C[C@@H]2C[C@@]3(C(=O)[C@H]2C[C@]2(CO)C(=O)[C@]45C[C@H]2C[C@H](OC(C)=O)[C@H]4[C@]2(C)[C@@H](OC(C)=O)C[C@H](O)C(C)(C)[C@H]2C(=O)[C@@H]5O)[C@@H]1[C@]1(C)[C@@H](OC(C)=O)C[C@H](O)C(C)(C)[C@H]1C(=O)[C@@H]3O | > 10 | > 10 | > 10 | > 10 | > 10
CC(=O)O[C@H]1C[C@@H]2C[C@@]3(C(=O)[C@]24CCC2=C(O4)[C@]45C[C@H]2C[C@H](OC(C)=O)[C@H]4[C@]2(C)[C@@H](OC(C)=O)C[C@H](O)C(C)(C)[C@H]2C(=O)[C@@H]5OC(C)=O)[C@@H]1[C@]1(C)[C@@H](OC(C)=O)C[C@H](OC(C)=O)C(C)(C)[C@H]1C(=O)[C@@H]3O | > 10 | > 10 | > 10 | > 10 | > 10
CC(=O)O[C@H]1C[C@@H]2C[C@@]3(C(=O)[C@]24CCC2=C(O4)[C@]45C[C@H]2C[C@H](OC(C)=O)[C@H]4[C@]2(C)[C@@H](OC(C)=O)C[C@H](O)C(C)(C)[C@H]2[C@@H](O)[C@@H]5O)[C@@H]1[C@]1(C)[C@@H](OC(C)=O)C[C@H](O)C(C)(C)[C@H]1[C@@H](O)[C@@H]3O | > 10 | > 10 | > 10 | > 10 | > 10
